# Calls of active or inactive are those of the source. The calls are words filed in the database; no cut-off is given here.
# Tests used:
# [1] = tested on: Mus musculus; assay: Tested for the ability to protect against maximal electroshock seizure test; NA= Not active up to 300 mg/kg; assay type: functional, organism-based; parameters: dose 300 mg/kg
# In short: (§1)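 Adult male Swiss Webster mice (20–25 g) received drug ip (10 mL/kg) in normal saline or as a 1% CMC suspension. At least three dose groups of 4–8 mice were used, tested at 0.5 h. Maximal electroshock used a 50 mA current. ED50 is in mg/kg; time of peak effect was not determined; doses went up to 300 mg/kg.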
# [2] = tested on: Mus musculus; assay: Tested for the ability to protect against subcutaneous pentylenetetrazole seizure test; NA= Not active up to 300 mg/kg; assay type: functional, organism-based; parameters: dose 300 mg/kg
# In short: (§2)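 Male Swiss Webster mice (20–25 g) were dosed ip (10 mL/kg; saline or 1% CMC suspension), with ≥3 groups of 4–8 mice. At 0.5 h, pentylenetetrazole 85 mg/kg was given sc into the neck fold, and mice were watched for 30 min. Protection meant absence of clonic spasms lasting ≥5 s. ED50 is in mg/kg; doses went up to 300 mg/kg.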
# [3] = organism: Mus musculus; assay: Tested for the ability to protect against maximal electroshock seizure test; assay type: functional; in short: as §1
# [4] = tested on: Mus musculus; assay: Tested for the ability to protect against subcutaneous pentylenetetrazole seizure test; assay type: functional; conditions: sc; in short: as §2
# [5] = tested on: Mus musculus; assay: Anticonvulsant activity in the in the subcutaneous pentylenetetrazole seizure test in the mice; assay type: functional; conditions: sc
# In short: (§3)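 Phase II quantification in mice was run by the NIH ADD Program. Compounds were given ip, and ED50 (mg/kg) was read at the time of peak effect. The protective index is TD50 (rotorod ataxia) divided by ED50 in the MES or scMET test.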
# [6] = Tested for median toxic dose in rotarod ataxia test for neurological toxicity in mice; assay type: organism-based; conditions: mouse, in vivo
# In short: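 Neurotoxicity was measured in mice by the NIH ADD Program using the rotorod ataxia test. Drug was given ip, and the median toxic dose (mg/kg) was measured at the time of peak deficit.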
# [7] = tested on: Mus musculus; assay: Intraperitoneal anticonvulsant activity in the maximal electroshock seizure test expressed as median effective dose in phase II trial in mice; conditions: ip
# [8] = tested on: Mus musculus; assay: Tested for the ability to protect against subcutaneous pentylenetetrazole seizure test; Previously tested; assay type: functional; conditions: sc
# [9] = Protective index is the ratio between TD50 and ED50 values in subcutaneous pentylenetetrazole seizure test (scMET); assay type: functional; in short: as §3
# [10] = Protective index is the ratio between TD50 and ED50 values in maximal electroshock seizure test (MES); assay type: functional; in short: as §3
# [11] = tested on: Mus musculus; assay: Tested for the ability to protect against subcutaneous pentylenetetrazole seizure test; Activity at 300 mg/kg but ED50 cannot be estimated; assay type: functional, organism-based; parameters: dose 300 mg/kg; in short: as §2
# [12] = tested on: Mus musculus; assay: Tested for the ability to protect against subcutaneous pentylenetetrazole seizure test; Activity at 300 mg/kg but ED50 can not be estimated; assay type: functional, organism-based; parameters: dose 300 mg/kg; in short: as §2
# [13] = tested on: Mus musculus; assay: Anticonvulsant activity of the substance upon subcutaneous administration in pentylenetetrazole seizure test in mice; assay type: functional; conditions: ip, in the assay text read “upon intraperitoneal administration” for “upon subcutaneous administration”; in short: as §3
# [14] = tested on: Mus musculus; assay: Anticonvulsant activity of the substance upon subcutaneous administration in pentylenetetrazole seizure test in mice; NA= Not active; assay type: functional, organism-based
# [15] = tested on: Mus musculus; assay: Tested for the ability to protect against maximal electroshock seizure test; Activity at 300 mg/kg, but ED50 cannot be estimated; assay type: functional, organism-based; parameters: dose 300 mg/kg; in short: as §1
smiles,measurement,setting,value
CSCC[C@H]1C(=O)N=C(N)N1C(=O)OCc1ccccc1,ED50,[1],inactive
same,ED50,[2],inactive
CC[C@H]1C(=O)N=C(N)N1C(=O)OCc1ccccc1,ED50,[3],69.2 mg/kg
same,ED50,[4],223 mg/kg
same,ED50,[5],< 500 mg/kg
same,TD50,[6],< 500 mg/kg
same,ED50,[7],99.5 mg/kg
C=CC[C@H]1C(=O)N=C(N)N1C(=O)OCc1ccccc1,ED50,[3],53.3 mg/kg
same,ED50,[4],193 mg/kg
C[C@H]1C(=O)N=C(N)N1C(=O)OCc1ccccc1,ED50,[3],171 mg/kg
same,ED50,[2],inactive
CC(C)C[C@H]1C(=O)N=C(N)N1C(=O)OCc1ccccc1,ED50,[8],141 mg/kg
same,PI,[9],2.5
same,PI,[10],3.5
same,ED50,[7],98.6 mg/kg
NC(=O)CC[C@H]1C(=O)N=C(N)N1C(=O)OCc1ccccc1,ED50,[1],inactive
same,ED50,[2],inactive
NC1=NC(=O)[C@H](Cc2c[nH]c3ccccc23)N1C(=O)OCc1ccccc1,ED50,[1],inactive
same,ED50,[11],Activity
CCCC[C@H]1C(=O)N=C(N)N1C(=O)OCc1ccccc1,ED50,[3],> 1000 mg/kg
same,ED50,[12],Activity
CCC[C@H]1C(=O)N=C(N)N1C(=O)OCc1ccccc1,ED50,[3],53.3 mg/kg
same,ED50,[4],141 mg/kg
same,ED50,[13],141 mg/kg
same,PI,[9],1.3
same,PI,[10],2.3
same,TD50,[6],188 mg/kg
same,ED50,[7],80.2 mg/kg
CCC[C@@H]1C(=O)N=C(N)N1C(=O)OCc1ccccc1,ED50,[1],inactive
same,ED50,[4],374 mg/kg
O=C1NC(=O)C(c2ccccc2)(c2ccccc2)N1,ED50,[14],inactive
NC1=NC(=O)[C@H](CSCc2ccccc2)N1C(=O)OCc1ccccc1,ED50,[1],inactive
same,ED50,[2],inactive
CC(C)[C@H]1C(=O)N=C(N)N1C(=O)OCc1ccccc1,ED50,[3],51.9 mg/kg
same,ED50,[12],Activity
CCC(C)[C@H]1C(=O)N=C(N)N1C(=O)OCc1ccccc1 (stereo partly drawn),ED50,[3],74.4 mg/kg
same,ED50,[4],176 mg/kg
NC1=NC(=O)[C@H](Cc2ccccc2)N1C(=O)OCc1ccccc1,ED50,[1],inactive
same,ED50,[8],> 1000 mg/kg
NC1=NC(=O)CN1C(=O)OCc1ccccc1,ED50,[15],Activity
same,ED50,[2],inactive
CC1(C)C(=O)N=C(N)N1C(=O)OCc1ccccc1,ED50,[3],228 mg/kg
same,ED50,[2],inactive

# From ChEMBL document CHEMBL1127445, “Structure-activity study of 5-substituted 1-carbobenzoxy-2-iminohydantoins as potential anticonvulsant agents” (J Med Chem, 1994)
